Assay results: ChEMBL document CHEMBL1122016, “Aminotetralins as narcotic antagonists. 2. Synthesis and opiate-related activity of 1-phenyl-3-aminotetralins” (1982)
The source made the active and inactive calls. The rule behind the calls is not given here.

What was measured:
[1] = tested on: Mus musculus; assay: The ability to reverse an ED50 dose of morphine when tested in mice by the tail-flick procedure at the dose of 3 mg/kg (s.c.) value expressed as narcotic-antagonistic activity; type: functional
How it was run: (§1)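 Mouse tail-flick antagonism assay: test agents given subcutaneously as hydrochloride salts of racemic mixtures, each at 30, 10, 3 and 1 mg/kg, against a subcutaneous ED50 dose of morphine. The read-out is percent inhibition, meaning reversal, of the morphine tail-flick response. Testing was performed by an outside laboratory (NIDA).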

[2] = tested on: Mus musculus; assay: The ability to reverse an ED50 dose of morphine when tested in mice by the tail-flick procedure at the dose of 10 mg/kg (s.c.) value expressed as narcotic-antagonistic activity; type: functional; how it was run: as §1
[3] = tested on: Mus musculus; assay: The ability to reverse an ED50 dose of morphine when tested in mice by the tail-flick procedure at the dose of 30 mg/kg (s.c.) value expressed as narcotic-antagonistic activity; type: functional; how it was run: as §1
[4] = tested on: Mus musculus; assay: The ability to reverse an ED50 dose of morphine when tested in mice by the tail-flick procedure at the dose of 1 mg/kg (s.c.) value expressed as narcotic-antagonistic activity; type: functional; how it was run: as §1
[5] = species: Mus musculus; assay: activity in the mouse hotplate procedure; type: functional
[6] = tested on: Mus musculus; assay: The Narcotic-antagonistic activity the ability to reverse an ED50 dose of morphine when tested in mice by the tail-flick procedure at the dose of 1 mg/kg (s.c.); type: functional; settings: sc; how it was run: as §1
[7] = tested on: Mus musculus; assay: The Narcotic-antagonistic activity the ability to reverse an ED50 dose of morphine when tested in mice by the tail-flick procedure at the dose of 10 mg/kg (s.c.); type: functional; settings: sc; how it was run: as §1
[8] = tested on: Mus musculus; assay: The Narcotic-antagonistic activity the ability to reverse an ED50 dose of morphine when tested in mice by the tail-flick procedure at the dose of 3 mg/kg (s.c.); type: functional; settings: sc; how it was run: as §1
[9] = tested on: Monkey; assay: Compound was tested for signs of opiate abstinence at 5 mg/kg dose in monkeys; No effect; type: functional, organism-based; set-up: dose 5 mg/kg; settings: Cercopithecidae
[10] = tested on: Mus musculus; assay: The Narcotic-antagonistic activity the ability to reverse an ED50 dose of morphine when tested in mice by the tail-flick procedure at the dose of 30 mg/kg (s.c.); type: functional; settings: sc; how it was run: as §1

SMILES	ED50 [5] [mg/kg]	inhibition in vivo at 1 mg/kg [6] [%]	inhibition in vivo at 3 mg/kg [8] [%]	other results
C=CCN1CC[C@]23c4c5ccc(O)c4O[C@H]2C(=O)CC[C@@]3(O)[C@H]1C5.Cl [NALOXONE HYDROCHLORIDE]	–	–	–	AD50 [1]: 0.031 mg/kg; AD50 [2]: 0.031 mg/kg; AD50 [3]: 0.031 mg/kg; AD50 [4]: 0.031 mg/kg
CN(CC1CC1)C1C=C(c2ccccc2)c2ccccc2C1 (stereo unspecified)	> 50	–	–	–
COc1ccc2c3c1O[C@H]1[C@@H](O)C=C[C@H]4[C@@H](C2)N(C)CC[C@@]341.O=S(=O)(O)O	7.5	–	–	–
CN1CC[C@]23c4c5ccc(O)c4O[C@H]2[C@@H](O)C=C[C@H]3[C@H]1C5.CN1CC[C@]23c4c5ccc(O)c4O[C@H]2[C@@H](O)C=C[C@H]3[C@H]1C5.O=S(=O)(O)O	1.2	–	–	–
CN(CC1CC1)[C@@H]1Cc2ccccc2[C@@H](c2ccccc2)C1	9.1	60	100	inhibition in vivo at 10 mg/kg [7]: 54%; Activity [9]: inactive; inhibition in vivo at 30 mg/kg [10]: 0%
CN(CC1CC1)[C@@H]1Cc2ccccc2[C@H](c2ccccc2)C1	6.3	75	100	–
